Data: ChEMBL document CHEMBL3769320, “Cell Penetrant Inhibitors of the KDM4 and KDM5 Families of Histone Lysine Demethylases. 2. Pyrido[3,4-d]pyrimidin-4(3H)-one Derivatives” (J Med Chem, 2016)

Key:
[1] = target: T1, Lysine-specific demethylase 4E (Homo sapiens, UniProt B2RXH2); test: Inhibition of KDM4E (unknown origin) by RFMS assay
T1 sequence (B2RXH2 whole entry): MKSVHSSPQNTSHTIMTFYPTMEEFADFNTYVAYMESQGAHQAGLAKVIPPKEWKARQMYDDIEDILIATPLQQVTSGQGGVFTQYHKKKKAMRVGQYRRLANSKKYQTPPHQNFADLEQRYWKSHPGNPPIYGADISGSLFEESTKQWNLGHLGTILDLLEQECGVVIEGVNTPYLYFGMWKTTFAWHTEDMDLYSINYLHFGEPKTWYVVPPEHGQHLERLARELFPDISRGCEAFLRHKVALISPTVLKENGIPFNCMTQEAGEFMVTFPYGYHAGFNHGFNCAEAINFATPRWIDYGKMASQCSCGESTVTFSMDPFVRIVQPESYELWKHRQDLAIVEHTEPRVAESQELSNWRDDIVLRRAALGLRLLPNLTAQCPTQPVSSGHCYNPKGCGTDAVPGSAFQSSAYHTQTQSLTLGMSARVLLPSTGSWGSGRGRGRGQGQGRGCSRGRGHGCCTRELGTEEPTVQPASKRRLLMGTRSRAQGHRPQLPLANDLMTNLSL

[2] = target: T2, Lysine-specific demethylase 4C (Homo sapiens, UniProt Q9H3R0); test: Inhibition of N-terminal his-tagged human KDM4C expressed in Escherichia coli BL21(DE3) using trimethylated peptide substrate by RFMS assay
T2 sequence (Q9H3R0 whole entry): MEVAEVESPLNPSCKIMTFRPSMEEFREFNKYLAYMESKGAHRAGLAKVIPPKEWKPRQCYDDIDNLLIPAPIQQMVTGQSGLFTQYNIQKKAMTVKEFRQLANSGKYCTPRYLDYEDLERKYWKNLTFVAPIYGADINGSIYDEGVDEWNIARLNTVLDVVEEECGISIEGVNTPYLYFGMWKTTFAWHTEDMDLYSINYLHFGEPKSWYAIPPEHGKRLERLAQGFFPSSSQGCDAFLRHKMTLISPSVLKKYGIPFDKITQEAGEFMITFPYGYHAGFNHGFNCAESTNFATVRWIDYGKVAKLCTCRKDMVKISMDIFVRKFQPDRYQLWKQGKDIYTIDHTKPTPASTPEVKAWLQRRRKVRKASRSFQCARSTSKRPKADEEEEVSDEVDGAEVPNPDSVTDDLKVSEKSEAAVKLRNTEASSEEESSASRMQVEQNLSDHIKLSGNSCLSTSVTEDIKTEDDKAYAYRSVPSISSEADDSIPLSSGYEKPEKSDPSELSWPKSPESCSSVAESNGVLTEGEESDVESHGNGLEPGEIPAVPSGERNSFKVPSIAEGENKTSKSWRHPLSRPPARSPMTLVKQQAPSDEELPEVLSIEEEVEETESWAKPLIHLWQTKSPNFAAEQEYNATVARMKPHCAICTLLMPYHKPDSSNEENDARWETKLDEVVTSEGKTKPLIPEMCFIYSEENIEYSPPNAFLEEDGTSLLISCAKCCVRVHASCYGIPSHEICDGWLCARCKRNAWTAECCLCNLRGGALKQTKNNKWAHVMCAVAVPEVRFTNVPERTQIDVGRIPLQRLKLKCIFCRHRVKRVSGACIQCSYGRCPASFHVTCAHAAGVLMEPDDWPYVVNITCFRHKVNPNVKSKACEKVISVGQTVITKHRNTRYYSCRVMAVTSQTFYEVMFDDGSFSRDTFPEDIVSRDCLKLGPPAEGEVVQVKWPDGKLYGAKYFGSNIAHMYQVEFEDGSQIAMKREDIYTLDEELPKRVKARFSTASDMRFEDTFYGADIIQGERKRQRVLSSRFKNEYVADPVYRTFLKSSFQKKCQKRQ

[3] = target: T3, Lysine-specific demethylase 5C (Homo sapiens, UniProt P41229); test: Inhibition of KDM5C catalytic domain (1 -764 aa) (unknown origin) expressed in Sf9 cells using H3K4Me3 peptide as substrate by RFMS assay
T3 sequence (P41229 whole entry, the tested form may be a part): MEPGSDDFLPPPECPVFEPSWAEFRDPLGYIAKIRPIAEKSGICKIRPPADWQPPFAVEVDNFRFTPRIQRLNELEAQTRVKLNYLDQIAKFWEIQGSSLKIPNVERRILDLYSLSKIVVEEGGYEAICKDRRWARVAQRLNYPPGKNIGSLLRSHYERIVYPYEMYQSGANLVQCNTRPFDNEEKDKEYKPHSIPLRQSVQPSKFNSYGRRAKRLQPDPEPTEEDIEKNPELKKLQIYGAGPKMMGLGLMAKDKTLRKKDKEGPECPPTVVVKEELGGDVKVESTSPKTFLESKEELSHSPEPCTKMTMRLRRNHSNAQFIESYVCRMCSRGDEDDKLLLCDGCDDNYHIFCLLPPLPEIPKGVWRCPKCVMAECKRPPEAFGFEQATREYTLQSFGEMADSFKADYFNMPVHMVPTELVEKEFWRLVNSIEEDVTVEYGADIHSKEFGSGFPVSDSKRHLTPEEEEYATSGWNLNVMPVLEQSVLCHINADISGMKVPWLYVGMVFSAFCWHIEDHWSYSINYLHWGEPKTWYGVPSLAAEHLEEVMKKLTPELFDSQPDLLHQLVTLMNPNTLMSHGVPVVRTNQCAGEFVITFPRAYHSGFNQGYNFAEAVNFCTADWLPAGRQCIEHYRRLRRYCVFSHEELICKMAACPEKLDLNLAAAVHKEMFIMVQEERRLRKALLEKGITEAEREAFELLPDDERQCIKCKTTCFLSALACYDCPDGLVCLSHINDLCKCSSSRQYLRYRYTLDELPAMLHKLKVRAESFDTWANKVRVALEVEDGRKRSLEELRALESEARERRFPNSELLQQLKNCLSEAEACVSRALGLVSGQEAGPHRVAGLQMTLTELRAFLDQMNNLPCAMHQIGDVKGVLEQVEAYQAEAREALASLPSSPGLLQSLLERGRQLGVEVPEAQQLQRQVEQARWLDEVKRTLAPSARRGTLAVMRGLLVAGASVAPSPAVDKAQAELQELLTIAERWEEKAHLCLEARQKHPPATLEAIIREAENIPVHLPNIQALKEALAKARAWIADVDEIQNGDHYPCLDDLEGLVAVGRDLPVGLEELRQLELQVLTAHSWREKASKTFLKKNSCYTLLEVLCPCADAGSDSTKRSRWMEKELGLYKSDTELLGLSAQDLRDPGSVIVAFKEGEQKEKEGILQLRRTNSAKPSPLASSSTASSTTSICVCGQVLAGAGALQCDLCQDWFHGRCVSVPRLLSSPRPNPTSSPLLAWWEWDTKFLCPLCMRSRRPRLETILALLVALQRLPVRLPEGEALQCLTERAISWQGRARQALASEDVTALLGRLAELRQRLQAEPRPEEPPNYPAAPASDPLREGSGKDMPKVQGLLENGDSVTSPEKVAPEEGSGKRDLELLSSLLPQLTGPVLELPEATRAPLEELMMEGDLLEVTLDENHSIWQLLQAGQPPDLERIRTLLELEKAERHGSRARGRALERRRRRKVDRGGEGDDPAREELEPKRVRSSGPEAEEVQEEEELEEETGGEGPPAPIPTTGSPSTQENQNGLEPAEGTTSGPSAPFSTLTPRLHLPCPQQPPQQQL

[4] = target: T3, Lysine-specific demethylase 5C; test: Inhibition of human KDM5C transfected in U2OS cells assessed as inhibition of […] demethylation for 24 hrs; format: cell-based
Method in brief: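 High-content cell imaging assay in U2OS cells overexpressing KDM5C, the same cell type as the KDM4C cellular mechanistic assay. Cellular potency reported as pIC50.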

[5] = target: T2, Lysine-specific demethylase 4C; test: Inhibition of N-terminal HALO-tagged full-length human KDM4C transfected in U2OS cells assessed as inhibition of H3K9Me3 demethylation for 24 hrs
[6] = physchem; settings: buffer, pH 7.4
[7] = target: T4, Lysine-specific demethylase 4A (Homo sapiens, UniProt O75164); test: Inhibition of KDM4A (unknown origin) by RFMS assay
T4 sequence (O75164 whole entry): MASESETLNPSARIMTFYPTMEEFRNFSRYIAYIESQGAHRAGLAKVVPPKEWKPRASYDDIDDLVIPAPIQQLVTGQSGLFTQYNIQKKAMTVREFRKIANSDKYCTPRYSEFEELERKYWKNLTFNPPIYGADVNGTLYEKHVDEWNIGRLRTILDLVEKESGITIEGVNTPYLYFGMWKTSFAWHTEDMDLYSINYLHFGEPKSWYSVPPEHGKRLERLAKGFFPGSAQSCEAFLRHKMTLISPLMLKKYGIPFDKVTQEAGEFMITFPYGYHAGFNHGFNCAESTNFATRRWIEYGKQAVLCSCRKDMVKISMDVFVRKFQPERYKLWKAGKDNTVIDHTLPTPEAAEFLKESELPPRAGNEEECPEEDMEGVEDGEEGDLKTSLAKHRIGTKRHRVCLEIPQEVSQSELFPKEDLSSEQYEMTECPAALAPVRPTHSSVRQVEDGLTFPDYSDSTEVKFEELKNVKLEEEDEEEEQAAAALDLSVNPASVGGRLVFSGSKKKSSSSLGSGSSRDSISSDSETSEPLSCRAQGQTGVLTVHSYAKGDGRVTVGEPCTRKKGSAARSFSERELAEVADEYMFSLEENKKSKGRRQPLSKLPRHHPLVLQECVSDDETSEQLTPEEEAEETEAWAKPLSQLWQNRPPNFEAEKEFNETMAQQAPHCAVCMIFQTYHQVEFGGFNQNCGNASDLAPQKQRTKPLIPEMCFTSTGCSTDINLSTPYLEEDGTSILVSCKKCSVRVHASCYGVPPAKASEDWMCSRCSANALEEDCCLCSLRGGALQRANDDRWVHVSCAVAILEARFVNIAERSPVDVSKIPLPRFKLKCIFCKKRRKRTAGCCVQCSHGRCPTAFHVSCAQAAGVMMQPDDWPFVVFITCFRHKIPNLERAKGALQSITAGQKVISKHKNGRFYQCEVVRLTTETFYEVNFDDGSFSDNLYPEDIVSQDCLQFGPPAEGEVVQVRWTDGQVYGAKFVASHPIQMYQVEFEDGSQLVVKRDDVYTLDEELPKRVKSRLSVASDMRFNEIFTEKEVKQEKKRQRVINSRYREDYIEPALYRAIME

[8] = target: T5, Lysine-specific demethylase 4D (Homo sapiens, UniProt Q6B0I6); test: Inhibition of KDM4D (unknown origin) by RFMS assay
T5 sequence (Q6B0I6 whole entry): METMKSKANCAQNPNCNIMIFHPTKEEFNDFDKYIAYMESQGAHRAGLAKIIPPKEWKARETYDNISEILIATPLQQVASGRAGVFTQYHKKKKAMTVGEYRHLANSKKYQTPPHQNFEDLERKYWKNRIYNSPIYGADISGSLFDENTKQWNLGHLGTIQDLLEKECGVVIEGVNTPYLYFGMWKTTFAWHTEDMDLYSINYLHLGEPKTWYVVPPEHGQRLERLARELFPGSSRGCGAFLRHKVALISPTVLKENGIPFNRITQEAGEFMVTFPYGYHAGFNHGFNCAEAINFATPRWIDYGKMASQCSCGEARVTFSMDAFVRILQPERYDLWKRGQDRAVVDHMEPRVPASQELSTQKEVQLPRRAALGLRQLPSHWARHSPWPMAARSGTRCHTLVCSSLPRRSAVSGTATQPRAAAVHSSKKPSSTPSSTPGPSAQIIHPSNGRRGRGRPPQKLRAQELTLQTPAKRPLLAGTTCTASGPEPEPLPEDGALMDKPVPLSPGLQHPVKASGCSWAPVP

[9] = target: T2, Lysine-specific demethylase 4C; test: Inhibition of N-terminal his-tagged full-length human KDM4C transfected in U2OS cells assessed as inhibition of H3K9Me3 demethylation for 24 hrs; format: cell-based
[10] = target: Lysine-specific demethylase 6B (Homo sapiens, UniProt O15054); test: Inhibition of KDM6B (unknown origin) by RFMS assay
Lysine-specific demethylase 6B, sequence (O15054 whole entry): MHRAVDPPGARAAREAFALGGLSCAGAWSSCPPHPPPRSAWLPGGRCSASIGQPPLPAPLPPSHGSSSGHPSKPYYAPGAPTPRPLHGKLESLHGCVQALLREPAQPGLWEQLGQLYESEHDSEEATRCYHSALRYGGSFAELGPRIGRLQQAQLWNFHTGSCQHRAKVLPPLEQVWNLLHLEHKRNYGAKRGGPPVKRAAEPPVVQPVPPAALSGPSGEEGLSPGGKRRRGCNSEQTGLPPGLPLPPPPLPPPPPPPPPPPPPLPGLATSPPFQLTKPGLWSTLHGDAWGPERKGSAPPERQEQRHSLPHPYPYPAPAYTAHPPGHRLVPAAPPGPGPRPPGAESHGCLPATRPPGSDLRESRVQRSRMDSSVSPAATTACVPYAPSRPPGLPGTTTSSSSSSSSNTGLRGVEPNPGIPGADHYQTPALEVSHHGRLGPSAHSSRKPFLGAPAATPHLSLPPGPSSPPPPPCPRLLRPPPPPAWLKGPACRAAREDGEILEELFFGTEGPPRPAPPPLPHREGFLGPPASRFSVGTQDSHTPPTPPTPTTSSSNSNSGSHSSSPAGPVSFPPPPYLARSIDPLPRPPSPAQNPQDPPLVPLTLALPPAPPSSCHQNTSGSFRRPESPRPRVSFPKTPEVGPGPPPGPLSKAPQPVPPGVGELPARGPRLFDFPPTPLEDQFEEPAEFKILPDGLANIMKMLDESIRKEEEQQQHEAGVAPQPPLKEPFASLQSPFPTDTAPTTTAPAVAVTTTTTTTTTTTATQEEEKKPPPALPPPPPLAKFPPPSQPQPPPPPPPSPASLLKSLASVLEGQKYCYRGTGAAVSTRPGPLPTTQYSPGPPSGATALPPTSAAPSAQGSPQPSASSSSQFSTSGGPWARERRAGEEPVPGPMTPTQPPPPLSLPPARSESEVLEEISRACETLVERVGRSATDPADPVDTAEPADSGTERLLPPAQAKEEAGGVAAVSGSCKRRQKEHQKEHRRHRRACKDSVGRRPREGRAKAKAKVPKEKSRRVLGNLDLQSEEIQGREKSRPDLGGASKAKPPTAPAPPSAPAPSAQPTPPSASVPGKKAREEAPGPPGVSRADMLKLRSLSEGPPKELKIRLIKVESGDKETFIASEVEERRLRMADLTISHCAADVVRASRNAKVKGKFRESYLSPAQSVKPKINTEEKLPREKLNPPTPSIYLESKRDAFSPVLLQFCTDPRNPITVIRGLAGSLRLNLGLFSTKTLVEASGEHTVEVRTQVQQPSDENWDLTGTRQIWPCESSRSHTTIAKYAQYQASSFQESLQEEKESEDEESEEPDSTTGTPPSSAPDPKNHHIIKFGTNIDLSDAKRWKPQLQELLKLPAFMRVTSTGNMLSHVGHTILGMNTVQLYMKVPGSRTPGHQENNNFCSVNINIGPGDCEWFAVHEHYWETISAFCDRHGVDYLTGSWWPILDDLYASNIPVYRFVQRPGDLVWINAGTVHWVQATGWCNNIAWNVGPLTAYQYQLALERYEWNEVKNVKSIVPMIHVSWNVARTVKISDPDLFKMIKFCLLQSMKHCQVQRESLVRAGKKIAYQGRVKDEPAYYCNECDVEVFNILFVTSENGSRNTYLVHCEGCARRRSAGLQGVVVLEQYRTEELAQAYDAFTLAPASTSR

[11] = target: Prolyl hydroxylase EGLN3 (Homo sapiens, UniProt Q9H6Z9); test: Inhibition of full-length EGLN3 (unknown origin) expressed in Escherichia coli BL21(DE3) cells by HTRF assay
Prolyl hydroxylase EGLN3, sequence (Q9H6Z9 whole entry): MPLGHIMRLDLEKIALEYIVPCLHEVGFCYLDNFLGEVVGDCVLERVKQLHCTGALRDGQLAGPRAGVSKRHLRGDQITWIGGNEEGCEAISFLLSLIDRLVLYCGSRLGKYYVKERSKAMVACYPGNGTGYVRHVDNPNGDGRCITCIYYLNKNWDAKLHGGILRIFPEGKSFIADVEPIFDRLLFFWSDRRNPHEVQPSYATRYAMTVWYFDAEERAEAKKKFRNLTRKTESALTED

Row | Compound | IC50 [2] [nM] | logD [6] | IC50 [9] [nM] | further results
1 | Nc1cnccc1C(=O)O |  |  |  | IC50 [1]: 1260 nM
2 | CC(C)c1ccc(Oc2nc3cnccc3c(=O)[nH]2)cn1 | 1000 | 1.5 |  | IC50 [3]: 126 nM; IC50 ([4]; read-out: pIC50 (converted)): 50100 nM; IC50 [5]: 2000 nM; IC50 [1]: 398 nM; IC50 [7]: 1580 nM; IC50 [8]: 631 nM
3 | O=c1[nH]c(Oc2cnn(-c3ccccc3)c2)nc2cnccc12 | 398 | 1.9 | 3980 | 
4 | Cn1cc(Oc2nc3cnccc3c(=O)[nH]2)cn1 | 398 | -0.3 | 7940 | 
5 | COc1cccc(Cn2cc(Oc3nc4cnccc4c(=O)[nH]3)cn2)c1 | 631 | 2 | 6310 | 
6 | O=c1[nH]c(Oc2cnn(C3CCCC3)c2)nc2cnccc12 | 631 | 1.7 |  | IC50 [3]: 126 nM; IC50 ([4]; read-out: IC50): 2500 nM; IC50 ([4]; read-out: pIC50 (converted)): 5010 nM; IC50 [5]: 2000 nM; IC50 [1]: 398 nM; IC50 [10]: > 100000 nM; IC50 [7]: 794 nM; IC50 [8]: 501 nM; IC50 [11]: > 100000 nM
7 | O=c1[nH]c(Oc2cnn(C3CCCCC3)c2)nc2cnccc12 | 398 | 2.2 | 3980 | 
8 | O=c1[nH]c(-c2cncc(F)c2)nc2cnccc12 | 2000 |  |  | 
9 | CC(C)n1cc(Oc2nc3cnccc3c(=O)[nH]2)cn1 | 501 | 0.7 | 5010 | 
10 | O=c1[nH]c(Oc2cnn(C3CCCCCC3)c2)nc2cnccc12 | 501 | 2.9 | 2510 | 
11 | O=c1ncn(Cc2ccccc2)c2cnccc12 | 25100 |  |  | 
12 | O=c1[nH]c(OCc2ccccc2)nc2cnccc12 | 2000 | 2.8 | > 100000 | 
13 | O=c1[nH]c(Oc2cnn(Cc3cccnc3)c2)nc2cnccc12 | 631 | 0.3 | 12600 | 
14 | Cc1nn(C)cc1Oc1nc2cnccc2c(=O)[nH]1 | 2510 | 0 | > 100000 | 
15 | O=c1[nH]c(OC2CCCCC2)nc2cnccc12 | 3160 | 3.7 | 25100 | 
16 | Cc1c(Oc2nc3cnccc3c(=O)[nH]2)cnn1C | 2000 | -0.2 |  | 
17 | O=c1[nH]c(OCC2CCCCC2)nc2cnccc12 | 3160 | 4.5 | > 100000 | 
18 | O=c1[nH]c(Oc2cnn(Cc3ccccc3)c2)nc2ncccc12 | > 100000 |  | > 100000 | IC50 [3]: 31600 nM; IC50 ([4]; read-out: pIC50 (converted)): > 100000 nM; IC50 [1]: > 100000 nM; IC50 [10]: > 100000 nM; IC50 [7]: > 100000 nM; IC50 [8]: > 100000 nM; IC50 [11]: > 100000 nM
19 | O=c1[nH]c(Oc2ccc(Cl)c(O)c2)nc2cnccc12 | 398 | 1.1 |  | IC50 [3]: 200 nM; IC50 ([4]; read-out: pIC50 (converted)): 31600 nM; IC50 [5]: 2000 nM; IC50 [1]: 126 nM; IC50 [10]: > 100000 nM; IC50 [7]: 398 nM; IC50 [8]: 316 nM; IC50 [11]: > 100000 nM
20 | O=c1ncn(CCCc2ccccc2)c2cnccc12 | ≥ 100000 |  |  | 
21 | O=c1[nH]c(Oc2cnn(Cc3ccccc3)c2)nc2cnccc12 | 501 | 1.8 | 5010 | IC50 [3]: 63.1 nM; IC50 ([4]; read-out: pIC50 (converted)): 3980 nM; IC50 [5]: 2000 nM; IC50 [1]: 501 nM; IC50 [10]: > 100000 nM; IC50 [7]: 631 nM; IC50 [8]: 398 nM; IC50 [11]: > 100000 nM

The next lines start with results.

Row | IC50 [2] [nM] | logD [6] | IC50 [9] [nM] | Compound | further results
22 | 20000 |  |  | O=c1[nH]c(-c2ccccc2)nc2cnccc12 | 
23 | > 100000 |  |  | O=c1[nH]ncc2cnccc12 | 
24 | > 100000 |  |  | O=c1[nH]ccc2cnccc12 | 
25 | 501 |  | 10000 | O=c1[nH]c(Oc2ccc(Cl)cc2)nc2cnccc12 | 
26 | 7940 |  |  | O=c1[nH]c(-c2cccnc2)nc2cnccc12 | 
27 | 200 | 0.3 | 10000 | O=c1[nH]c(Oc2cccc(O)c2)nc2cnccc12 | 
28 | 398 | -0.6 | 7940 | O=c1[nH]c(Oc2cn[nH]c2)nc2cnccc12 | 
29 | 501 | -0.2 | 12600 | O=c1[nH]c(Oc2cccnc2)nc2cnccc12 | 
30 | 631 | 1.2 | 12600 | O=c1[nH]c(Oc2ccccc2)nc2cnccc12 | 
31 | > 100000 |  |  | O=c1[nH][nH]c2cnccc12 | 
